Series [1] deals with T1, Mitogen-activated protein kinase 14 (Homo sapiens, UniProt Q16539). In words: Inhibition of human recombinant GST-tagged p38alphaMAPK-induced ATF2 phosphorylation.
The subject of the next series is THP-1. Put plainly: Inhibition of LPS-induced TNFalpha production in human THP1 cells after 3 hrs. The conditions noted are these: THP-1, 3 h. It is filed as functional, cell-based.
A further series deals with Blood. In words: Inhibition of TNF-induced IL8 production in human whole blood. It is filed as functional, tissue-based.
For another series, the target named is Cytochrome P450 3A4 (Homo sapiens, UniProt P08684). Put plainly: Inhibition of CYP3A4 in human liver microsomes. It is filed as ADME, Microsome.
Another series has as its target Cytochrome P450 2D6 (Homo sapiens, UniProt P10635). Put plainly: Inhibition of CYP2D6. The format is ADME.
Series [2] has as its target T2, Mast/stem cell growth factor receptor Kit (Homo sapiens, UniProt P10721). In words: Inhibition of c-KIT.
The target in series [3] is T3, Nuclear receptor subfamily 1 group I member 2 (Homo sapiens, UniProt O75469).
T3 sequence (O75469 whole entry): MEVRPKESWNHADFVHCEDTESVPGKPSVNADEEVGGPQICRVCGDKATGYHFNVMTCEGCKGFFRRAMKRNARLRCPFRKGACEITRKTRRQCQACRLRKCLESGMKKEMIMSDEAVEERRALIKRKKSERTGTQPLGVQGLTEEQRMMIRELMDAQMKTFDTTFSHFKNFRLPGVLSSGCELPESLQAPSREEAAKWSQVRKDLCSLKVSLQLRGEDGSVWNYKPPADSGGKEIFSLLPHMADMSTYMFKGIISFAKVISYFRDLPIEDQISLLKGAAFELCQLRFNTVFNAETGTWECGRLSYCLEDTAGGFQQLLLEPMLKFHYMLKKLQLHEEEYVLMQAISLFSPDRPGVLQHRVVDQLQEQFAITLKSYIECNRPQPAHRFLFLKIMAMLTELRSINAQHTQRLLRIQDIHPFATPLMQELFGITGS
In words: Activation of human PXR.

In series [4] the target is Voltage-gated inwardly rectifying potassium channel KCNH2 (Homo sapiens, UniProt Q12809). Put plainly: Inhibition of human ERG by manual electrophysiology.
Series [5] relates to Rattus norvegicus. Put plainly: Antiinflammatory effect in po dosed collagen-induced arthritis Lewis rat model assessed as inhibition of paw swelling administered once a day for 7 days. The format is functional. A digest of the protocol:
(§1)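 Lewis rats immunized intradermally with porcine type II collagen in incomplete Freund's adjuvant; dosing oral, once daily for 7 days from disease onset (days 10-12), vehicle 1% Tween-80 in Oraplus pH 2.2, doses 0.03-3.0 mg/kg. Paw diameter measured daily days 0-7; area under swelling curve used for percent inhibition versus vehicle; n = 8 rats/group. Exposure values interpolated.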

For series [6], the system named is Rattus norvegicus. Put plainly: AUC (0 to 24 hrs) in po dosed collagen-induced arthritis Lewis rat model. Further details: time < 24 hr, route oral; call rule not given here. The conditions noted are these: in vivo. The format is ADME, organism-based. An outline of the steps: as §1
Series [7] deals with Rattus norvegicus. Put plainly: Cmax in po dosed collagen-induced arthritis Lewis rat model. It is filed as ADME, organism-based. Further details: route oral. The conditions noted are these: in vivo. A digest of the protocol: as §1
Series [8] in a line: Concentration of drug level in po dosed collagen-induced arthritis Lewis rat model after 24hrs. The format is ADME, organism-based. The settings on record: in vivo, read-out: Drug uptake. A digest of the protocol:
as §1

The nature of series [9]: Volume of distribution in Sprague-Dawley rat at 2 mg/kg, iv. The format is ADME, organism-based. Further details: dose 2 mg/kg, route intravenous. The conditions noted are these: in vivo. An outline of the steps:
(§2)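 Sprague-Dawley rats given 2 mg/kg intravenously; clearance, volume of distribution and elimination half-life derived from plasma profile.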

Series [10] is described as follows: Elimination half life in Sprague-Dawley rat at 2 mg/kg, iv. The format is ADME, organism-based. Further details: dose 2 mg/kg, route intravenous. The settings on record: in vivo. A digest of the protocol: as §2
Series [11] is described as follows: Tmax in Sprague-Dawley rat at 10 mg/kg, po. The conditions noted are these: in vivo. The format is ADME, organism-based. Set-up: dose 10 mg/kg, route oral. An outline of the steps: (§3)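 Sprague-Dawley rats dosed orally at 10 mg/kg as a solution in 1% Tween-80 in OralPlus (pH 2.2); bioavailability derived against 2 mg/kg iv dosing.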
Series [12] has as its system Rattus norvegicus. In words: Cmax in Sprague-Dawley rat at 10 mg/kg, po. The format is ADME, organism-based. Set-up: dose 10 mg/kg, route oral. The conditions noted are these: in vivo. A digest of the protocol:
as §3

For series [13], the system named is Rattus norvegicus. In words: Oral bioavailability in Sprague-Dawley rat at 10 mg/kg. It is filed as ADME, organism-based. The conditions noted are these: in vivo. An outline of the steps: as §3
Series [14] is described as follows: Protein binding in Sprague-Dawley rat plasma. It is filed as ADME, cell-free. The conditions noted are these: read-out: PPB (converted). An outline of the steps:
(§4)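 Plasma protein binding in rat or human plasma measured by ultrafiltration.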

Series [15] can be described thus: Protein binding in human plasma. The format is ADME, cell-free. The settings on record: read-out: PPB (converted). An outline of the steps:
as §4

For series [16], the system named is Liver microsomes. Put plainly: Metabolic stability in Sprague-Dawley rat liver microsomes assessed per mg of protein by LCMS in presence of NADPH. It is filed as ADME, Microsome. A digest of the protocol:
(§5)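 Test article 1 µM incubated with rat or human liver microsomes (0.1 mg/mL) in 66.67 mM potassium phosphate pH 7.4; NADPH 1 mM started reaction, blank without NADPH; stopped at 10 min with acetonitrile/0.05% formic acid; remaining parent quantified by LCMS; triplicates.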

Series [17] deals with Liver microsomes. In words: Metabolic stability in human liver microsomes assessed per mg of protein by LCMS in presence of NADPH. It is filed as ADME, Microsome. An outline of the steps: as §5
The target of series [18] is T4, Mitogen-activated protein kinase 11 (Homo sapiens, UniProt Q15759). Put plainly: Inhibition of human recombinant GST-tagged p38beta-induced ATF2 phosphorylation.
In series [19] the target is T1, Mitogen-activated protein kinase 14. Put plainly: Inhibition of p38alpha at 1 uM relative to control.
In series [20] the target is T4, Mitogen-activated protein kinase 11. In words: Inhibition of p38beta at 1 uM relative to control.
Series [21] concerns the target T5, Platelet-derived growth factor receptor beta (Homo sapiens, UniProt P09619). Put plainly: Inhibition of PDGFRbeta at 1 uM relative to control.
The target of series [22] is T2, Mast/stem cell growth factor receptor Kit. Put plainly: Inhibition of c-KIT at 1 uM relative to control.
Series [23] concerns the target T5, Platelet-derived growth factor receptor beta. Put plainly: Inhibition of PDGFRbeta.

The values that follow come from ChEMBL document CHEMBL1140162, “3-amino-7-phthalazinylbenzoisoxazoles as a novel class of potent, selective, and orally available inhibitors of p38alpha mitogen-activated protein kinase” (J Med Chem, 2008).

SMILES strings stand for the structures. Where only a bound is given, the exact number is not on record here.

T1 sequence (Q16539 whole entry): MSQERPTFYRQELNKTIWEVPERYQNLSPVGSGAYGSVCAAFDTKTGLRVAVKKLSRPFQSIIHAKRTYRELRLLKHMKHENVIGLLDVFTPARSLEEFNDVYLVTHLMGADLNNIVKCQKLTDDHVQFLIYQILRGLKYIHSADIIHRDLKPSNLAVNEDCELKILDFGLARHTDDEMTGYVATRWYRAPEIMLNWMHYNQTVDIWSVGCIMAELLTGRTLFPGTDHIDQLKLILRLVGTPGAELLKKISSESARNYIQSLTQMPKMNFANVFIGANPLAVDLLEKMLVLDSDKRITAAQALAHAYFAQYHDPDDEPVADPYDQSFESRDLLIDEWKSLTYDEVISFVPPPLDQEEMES
Chain of Cytochrome P450 2D6 (P10635 whole entry): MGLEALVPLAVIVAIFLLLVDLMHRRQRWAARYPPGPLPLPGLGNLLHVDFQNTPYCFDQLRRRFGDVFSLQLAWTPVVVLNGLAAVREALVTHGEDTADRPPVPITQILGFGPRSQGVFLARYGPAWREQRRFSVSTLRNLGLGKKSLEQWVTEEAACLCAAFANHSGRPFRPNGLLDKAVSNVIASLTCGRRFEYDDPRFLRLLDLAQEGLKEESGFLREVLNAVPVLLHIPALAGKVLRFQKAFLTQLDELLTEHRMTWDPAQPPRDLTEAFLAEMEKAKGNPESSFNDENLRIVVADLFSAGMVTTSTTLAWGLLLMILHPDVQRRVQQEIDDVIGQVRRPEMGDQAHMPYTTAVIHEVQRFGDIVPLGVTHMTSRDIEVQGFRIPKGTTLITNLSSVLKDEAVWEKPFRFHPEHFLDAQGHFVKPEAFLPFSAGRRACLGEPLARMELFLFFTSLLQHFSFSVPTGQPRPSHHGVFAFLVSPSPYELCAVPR
Chain of Cytochrome P450 3A4 (P08684 whole entry): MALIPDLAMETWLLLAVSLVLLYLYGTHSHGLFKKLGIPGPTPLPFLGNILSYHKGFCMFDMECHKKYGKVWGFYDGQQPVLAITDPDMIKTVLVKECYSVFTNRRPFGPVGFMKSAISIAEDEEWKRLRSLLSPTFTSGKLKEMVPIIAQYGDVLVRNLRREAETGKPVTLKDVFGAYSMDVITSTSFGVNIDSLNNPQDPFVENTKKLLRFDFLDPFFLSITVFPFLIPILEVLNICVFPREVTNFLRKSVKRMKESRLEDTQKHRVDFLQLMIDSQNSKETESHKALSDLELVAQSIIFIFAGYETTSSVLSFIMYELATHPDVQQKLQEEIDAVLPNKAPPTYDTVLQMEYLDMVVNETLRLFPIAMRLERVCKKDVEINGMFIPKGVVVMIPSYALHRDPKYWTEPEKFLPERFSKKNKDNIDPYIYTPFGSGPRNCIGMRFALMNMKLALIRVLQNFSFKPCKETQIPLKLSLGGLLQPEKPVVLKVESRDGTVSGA
T5 sequence (P09619 whole entry): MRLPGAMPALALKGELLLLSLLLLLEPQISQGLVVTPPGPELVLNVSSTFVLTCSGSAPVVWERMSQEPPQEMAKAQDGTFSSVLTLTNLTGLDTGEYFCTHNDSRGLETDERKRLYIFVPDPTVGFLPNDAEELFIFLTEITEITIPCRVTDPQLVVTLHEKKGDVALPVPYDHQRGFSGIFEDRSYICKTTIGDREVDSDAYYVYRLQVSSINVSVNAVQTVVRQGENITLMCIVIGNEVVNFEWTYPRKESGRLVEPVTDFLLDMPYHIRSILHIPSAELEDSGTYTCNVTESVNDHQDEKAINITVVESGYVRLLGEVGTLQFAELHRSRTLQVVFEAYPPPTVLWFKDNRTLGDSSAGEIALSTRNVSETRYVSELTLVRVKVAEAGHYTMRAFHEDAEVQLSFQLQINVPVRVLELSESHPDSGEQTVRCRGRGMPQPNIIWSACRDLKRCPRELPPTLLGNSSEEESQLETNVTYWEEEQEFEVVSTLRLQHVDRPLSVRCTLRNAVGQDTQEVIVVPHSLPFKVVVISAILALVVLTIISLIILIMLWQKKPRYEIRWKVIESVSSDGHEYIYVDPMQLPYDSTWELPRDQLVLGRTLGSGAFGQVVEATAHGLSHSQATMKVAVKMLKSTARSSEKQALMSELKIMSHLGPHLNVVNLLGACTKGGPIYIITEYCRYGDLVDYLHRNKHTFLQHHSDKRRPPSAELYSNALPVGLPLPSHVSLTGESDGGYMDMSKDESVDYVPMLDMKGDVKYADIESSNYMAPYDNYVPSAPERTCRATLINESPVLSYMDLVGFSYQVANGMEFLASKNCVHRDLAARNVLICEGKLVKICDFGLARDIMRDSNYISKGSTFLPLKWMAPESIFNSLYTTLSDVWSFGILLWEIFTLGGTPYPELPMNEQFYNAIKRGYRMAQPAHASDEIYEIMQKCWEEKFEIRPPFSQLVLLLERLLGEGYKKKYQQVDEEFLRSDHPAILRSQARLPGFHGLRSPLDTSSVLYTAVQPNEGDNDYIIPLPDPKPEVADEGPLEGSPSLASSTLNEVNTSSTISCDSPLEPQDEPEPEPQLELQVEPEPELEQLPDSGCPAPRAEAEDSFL
T2 sequence (P10721 whole entry): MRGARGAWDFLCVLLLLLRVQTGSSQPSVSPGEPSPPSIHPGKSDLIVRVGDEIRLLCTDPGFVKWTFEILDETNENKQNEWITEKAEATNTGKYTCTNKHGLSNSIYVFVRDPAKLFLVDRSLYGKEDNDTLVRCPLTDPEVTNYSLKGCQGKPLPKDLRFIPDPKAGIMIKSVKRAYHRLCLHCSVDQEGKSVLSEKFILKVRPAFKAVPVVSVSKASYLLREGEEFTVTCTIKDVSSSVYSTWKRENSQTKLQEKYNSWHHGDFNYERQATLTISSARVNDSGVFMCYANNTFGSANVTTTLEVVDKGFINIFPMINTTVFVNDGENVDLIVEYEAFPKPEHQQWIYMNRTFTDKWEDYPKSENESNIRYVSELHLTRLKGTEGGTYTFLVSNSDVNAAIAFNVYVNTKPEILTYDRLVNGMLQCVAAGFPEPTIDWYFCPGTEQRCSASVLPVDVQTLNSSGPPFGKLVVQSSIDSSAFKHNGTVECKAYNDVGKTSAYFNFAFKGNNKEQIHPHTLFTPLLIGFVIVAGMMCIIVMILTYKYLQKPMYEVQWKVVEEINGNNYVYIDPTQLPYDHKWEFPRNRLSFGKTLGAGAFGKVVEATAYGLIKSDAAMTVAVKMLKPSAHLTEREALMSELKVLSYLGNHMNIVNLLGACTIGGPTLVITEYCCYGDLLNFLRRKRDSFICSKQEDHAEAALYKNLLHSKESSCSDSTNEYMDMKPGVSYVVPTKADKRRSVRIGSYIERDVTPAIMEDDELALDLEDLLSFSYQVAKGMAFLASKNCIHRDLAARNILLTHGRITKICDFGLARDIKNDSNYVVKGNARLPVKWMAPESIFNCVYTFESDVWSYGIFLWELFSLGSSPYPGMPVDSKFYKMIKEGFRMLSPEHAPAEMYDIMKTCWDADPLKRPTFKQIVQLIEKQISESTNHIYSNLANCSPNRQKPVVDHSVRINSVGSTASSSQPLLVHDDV
T4 sequence (Q15759 whole entry): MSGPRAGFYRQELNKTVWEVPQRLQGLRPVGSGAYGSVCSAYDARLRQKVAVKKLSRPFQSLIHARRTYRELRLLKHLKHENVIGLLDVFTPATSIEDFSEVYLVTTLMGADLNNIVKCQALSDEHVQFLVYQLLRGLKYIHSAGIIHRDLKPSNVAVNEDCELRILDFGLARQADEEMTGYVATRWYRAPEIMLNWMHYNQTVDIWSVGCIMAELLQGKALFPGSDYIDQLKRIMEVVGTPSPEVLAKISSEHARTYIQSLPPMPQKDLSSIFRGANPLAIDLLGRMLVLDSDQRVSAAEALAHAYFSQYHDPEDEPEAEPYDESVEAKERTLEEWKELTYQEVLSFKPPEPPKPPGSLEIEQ
Chain of Voltage-gated inwardly rectifying potassium channel KCNH2 (Q12809 whole entry): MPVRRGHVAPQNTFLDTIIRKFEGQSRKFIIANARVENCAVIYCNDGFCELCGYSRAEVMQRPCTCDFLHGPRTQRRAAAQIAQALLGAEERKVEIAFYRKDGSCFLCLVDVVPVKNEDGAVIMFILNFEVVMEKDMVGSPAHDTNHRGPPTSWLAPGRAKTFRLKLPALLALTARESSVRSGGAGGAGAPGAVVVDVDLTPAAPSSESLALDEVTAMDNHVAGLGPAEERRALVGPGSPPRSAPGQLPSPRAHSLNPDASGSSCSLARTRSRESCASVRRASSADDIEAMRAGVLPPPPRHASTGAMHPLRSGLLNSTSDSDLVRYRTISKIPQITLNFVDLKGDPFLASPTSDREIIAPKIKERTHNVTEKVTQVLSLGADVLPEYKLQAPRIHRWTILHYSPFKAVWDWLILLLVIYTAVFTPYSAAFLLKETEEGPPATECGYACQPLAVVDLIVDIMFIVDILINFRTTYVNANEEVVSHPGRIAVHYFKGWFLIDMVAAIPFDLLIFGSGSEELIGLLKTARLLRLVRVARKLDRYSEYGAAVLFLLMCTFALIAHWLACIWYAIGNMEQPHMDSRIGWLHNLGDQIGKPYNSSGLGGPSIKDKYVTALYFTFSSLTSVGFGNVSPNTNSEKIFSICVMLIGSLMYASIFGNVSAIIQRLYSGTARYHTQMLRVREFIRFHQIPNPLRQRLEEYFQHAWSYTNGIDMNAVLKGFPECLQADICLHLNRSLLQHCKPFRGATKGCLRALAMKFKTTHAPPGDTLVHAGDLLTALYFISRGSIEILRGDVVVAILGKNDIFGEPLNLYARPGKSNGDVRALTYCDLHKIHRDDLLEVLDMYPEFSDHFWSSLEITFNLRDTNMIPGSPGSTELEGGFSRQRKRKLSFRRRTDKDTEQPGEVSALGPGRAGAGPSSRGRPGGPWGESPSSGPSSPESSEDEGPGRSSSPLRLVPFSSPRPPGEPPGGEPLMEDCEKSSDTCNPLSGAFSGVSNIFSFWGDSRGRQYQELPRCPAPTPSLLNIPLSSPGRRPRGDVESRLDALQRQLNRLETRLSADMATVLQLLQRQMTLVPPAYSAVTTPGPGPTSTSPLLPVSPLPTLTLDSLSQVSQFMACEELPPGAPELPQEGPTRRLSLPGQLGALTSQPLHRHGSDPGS

Usually Ki stands for the dissociation constant of the complex between target and ligand, obtained from inhibition or displacement. In general, IC50 refers to the concentration at which inhibition is half-maximal. Take `CC[C@H](C)Nc1nncc2cc(-c3c(C)ccc4c(NC)noc34)ccc12`: the Ki in series [1] came to 0.2 nM. Further, the IC50 is 1.3 nM in the series with THP-1, 2.1 nM with Blood and above 25000 nM against Cytochrome P450 3A4.
In the same order, the values of `CNc1noc2c(-c3ccc4c(N5CCOC[C@H]5C)nncc4c3)c(C)ccc12` are 0.3 nM, 1 nM, 4.5 nM and above 25000 nM.
On the same counts, the results for `CC(C)Nc1noc2c(-c3ccc4c(N5CCOC[C@@H]5C)nncc4c3)c(Cl)ccc12` are 0.4 nM, 3.6 nM, 15 nM and 4500 nM.
In the case of `CCNc1noc2c(-c3ccc4c(N5CCOC[C@@H]5C)nncc4c3)c(C)ccc12`, the Ki in series [1] was determined as 0.3 nM. The IC50 in the series with THP-1 stood at 0.4 nM; with Blood it was 2 nM; on Cytochrome P450 3A4 it was 10000 nM.
For the compound `CNc1noc2c(-c3ccc4c(C(C)C)nncc4c3)c(C)ccc12`, in series [1], the Ki was found to be 1.1 nM. Besides, the 50% inhibitory concentration (IC50) was 1.1 nM with THP-1, 3.4 nM in the series on Blood and above 25000 nM against Cytochrome P450 3A4.
`CC(=O)N1CCN(c2nncc3cc(-c4c(C)ccc5c(NC6CC6)noc45)ccc23)[C@@H](C)C1`: the inhibitory constant (Ki) in [1] was 0.8 nM. Moreover, the IC50 is 0.8 nM in the series on THP-1, 1.4 nM with Blood and above 25000 nM against Cytochrome P450 2D6.
With `Cc1ccc2c(N)n[nH]c2c1-c1ccc2c(N3CCOC[C@@H]3C)nncc2c1`, the Ki in series [1] stood at 16 nM. Besides, the values for the IC50 with THP-1 and with Blood were 120 nM and 153 nM, respectively.
For the compound `Cc1ccc2c(N)noc2c1-c1ccc2c(N3CCOC[C@@H]3C)nncc2c1`, in [1], the Ki worked out at 0.3 nM. For the same compound, the IC50 in the series on THP-1 was 3.6 nM; in the series on Blood, 5.2 nM; against Cytochrome P450 3A4, 12000 nM.
Turning to `Cc1ccc2c(NC3CC3)noc2c1-c1ccc2c(NC(C)C)nncc2c1`, in series [1], the Ki came to 0.5 nM. Also, the IC50 with THP-1 was 0.4 nM; in the series on Blood, 0.7 nM; on Cytochrome P450 3A4 it was 5600 nM; against Cytochrome P450 2D6 it was above 25000 nM.
For `CNc1noc2c(-c3ccc4c(N5CCOC[C@@H]5C)nncc4c3)c(Cl)ccc12`, the Ki in [1] was 0.2 nM. The IC50 turned out to be 1.3 nM with THP-1, 3.3 nM in the series on Blood and 6000 nM against Cytochrome P450 3A4.
Take `Cc1ccccc1-c1nncc2cc(-c3c(C)ccc4c(NC5CC5)noc34)ccc12`: in series [1], the Ki was 0.4 nM. For the same compound, the IC50 in the series on THP-1 is 0.4 nM; with Blood, 3.3 nM; at Cytochrome P450 3A4, 1800 nM; on Cytochrome P450 2D6, above 25000 nM.
Turning to `CC(=O)Nc1noc2c(-c3ccc4c(N5CCOC[C@@H]5C)nncc4c3)c(C)ccc12`, the Ki in [1] came out at 0.6 nM. In addition, the figures for the IC50 in the series with THP-1, in the series with Blood and on Cytochrome P450 3A4 were 0.7 nM, 2 nM and above 25000 nM, respectively.
On the same counts, the results for `CNc1noc2c(-c3ccc4c(OC(C)C)nncc4c3)c(C)ccc12` are 0.4 nM, 0.7 nM, 7 nM and above 25000 nM.
For `Cc1ccc2c(N)nsc2c1-c1ccc2c(N3CCOC[C@@H]3C)nncc2c1`, in series [1], the Ki was determined as 2 nM. Further, the IC50 in the series on THP-1 was 29 nM; in the series on Blood, 50 nM; against Cytochrome P450 3A4, 4000 nM.
As usually defined, the ED50 is the dose that gives a 50% effect, or the effect in half of the subjects. What is called AUC is concentration integrated over time. A lower AUC goes with less exposure. Broadly, the Cmax is the peak of the concentration-time curve. The term Vd denotes the apparent volume that relates the amount in the body to the concentration in plasma or blood. A word on the half-life: it is the time in which the quantity being followed falls by half. In general, Tmax refers to the time from dosing to the highest level. Usually inhibition stands for the drop in the measured response relative to a control, in per cent. With `CNc1noc2c(-c3ccc4c(N5CCOC[C@@H]5C)nncc4c3)c(C)ccc12`, the IC50 in [2] was 1600 nM; in series [4] it was 13000 nM; in the series on THP-1, 0.4 nM; with Blood it was 3.3 nM; against Cytochrome P450 3A4 it was above 25000 nM; in series [23], 830 nM. Besides, the Activity entry in series [3] was “Not Active”; in the series with Rattus norvegicus [5], “Dose-dependent effect”. For the same compound, the ED50 in the series with Rattus norvegicus [5] (168 h) was 0.05 mg/kg. In the series with Rattus norvegicus [6], this compound gave an AUC of 0.0224 µM·h. The Cmax in the series with Rattus norvegicus [7] stood at 7 nM; in the series with Rattus norvegicus [12] it was 1040 ng/mL. In series [8], the concentration at 24 h was 0.3 nM. The Ki was found to be 0.4 nM in series [1] and 1.8 nM in [18]. For the same compound, the volume of distribution (Vd) in series [9] was 2.4 L/kg. Further, the half-life in [10] is 2.8 h. The Tmax in series [11] is 1.7 h. In addition, in the series with Rattus norvegicus [13], the F was 67%. The fraction unbound in [14] was 0.1; in series [15], 0.08. Besides, the Stability in the series on Liver microsomes [16] came out at 120 µL/min; in the series with Liver microsomes [17], 132 µL/min. The inhibition in series [19], in [20], in series [21] and in series [22] was below 50% throughout.
For `CNc1noc2c(-c3ccc4c(NC(C)C)nncc4c3)c(C)ccc12`, the Ki in [1] is 0.5 nM. Besides, the values for the IC50 in the series on THP-1, in the series with Blood and on Cytochrome P450 3A4 were 0.7 nM, 2.2 nM and above 25000 nM, respectively.
For the compound `Cc1ccc2c(NC3CC3)noc2c1-c1ccc2c(N3CCOC[C@@H]3C)nncc2c1`, the Ki in series [1] was 0.7 nM. Further, the IC50 is 0.6 nM in the series with THP-1, 1.3 nM in the series with Blood, 5600 nM on Cytochrome P450 3A4 and above 25000 nM against Cytochrome P450 2D6.
